Published values collected from several papers.
Target: 5-hydroxytryptamine receptor 2B (HTR2B, Homo sapiens, UniProt P41595)

CCN(Cc1ccccc1C(F)(F)F)C(=O)C1CCN(S(=O)(=O)c2ccc3[nH]ncc3c2)CC1
inhibition (ligand displacement; radioligand; 10 µM): 32%

Cc1ncc(-c2cc(Cl)ccc2F)cc1-n1c(=O)n(CC(N)=O)c2ccccc21
inhibition (ligand displacement; 10 µM): 72%

C#CCOCCOCCOc1ccc2c3c1C1CCCC1N3CCNC2 (racemic)
inhibition (ligand displacement; radioligand; 10 µM): ~70%

O=C(c1ccc(Cl)cc1)N(Cc1ccccc1)C1CCCCC1
inhibition (ligand displacement; radioligand; 10 µM): 19.9%

O=C1N=C(N2CCCCN2)S/C1=C\c1ccc(F)cc1O
inhibition (ligand displacement; radioligand; 10 µM): < 10%

CCCNc1nc2ccccc2n1Cc1ccc(Cl)cc1
inhibition (ligand displacement; 10 µM): 96.3%

CCN(CC)c1ccc(C2Nc3ccc(C(=O)c4ccccc4)cc3NC3=C2C(=O)CC(C)(C)C3)cc1 (centres unmarked)
inhibition (ligand displacement; radioligand; 10 µM): 50%

N#Cc1cc(Cn2c(N3CCCC3)nc3ccccc32)ccc1F
inhibition (ligand displacement; 10 µM): 30.4%

Nc1ccc(-c2ccncc2)cc1NC(=O)N1CCCC1
inhibition (ligand displacement; radioligand; 10 µM): 14%

O=C(Nc1ccc(S(=O)(=O)N2CCC(Cl)CC2)cc1)c1ccc([N+](=O)[O-])o1
inhibition (ligand displacement; radioligand; 10 µM): 8%

O=C(O)c1cc(-c2ccc(C3CCNCC3)cc2)c2ccc(-c3ccc(C(F)(F)F)cc3)cc2c1
inhibition (ligand displacement; 10 µM): 7.95%

Clc1cccc(OC[C@@H]2CN(CCN3CCc4ccccc43)CCO2)c1
Emax (calcium signal; agonist; fluorescence): 71.2%

O=C(c1ccc(F)cc1)N(Cc1ccccc1)C1CCCCC1
inhibition (cell-free assay; radioligand; 10 µM): 20%

Ic1cccc2cnccc12
inhibition (ligand displacement; radioligand; 10 µM): 79%
